From PubChem BioAssay
APJ agonist = APJ receptor agonism; activation, % at 20 µM; P35414; 330,000 tested, 0.11% active; CHO-K1 APJ PathHunter beta-arrestin, luminescence; 0% DMSO wells, 100% apelin;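 active = activation more than six SD over the plate average, tested at 20 µM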;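 also: 0% = DMSO alone and 100% = apelin-13 at 10 nM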
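Material: engineered CHO-K1 APJ arrestin reporter cells; amount: 1000 CHO-K1 reporter cells seeded per well; incubation: compound stimulation 90 min at 25 °C, detection 60 min; signal: luminescent beta-gal fragment complementation, chemiluminescent substrate; read-out basis: APJ agonist activity; controls: DMSO-only wells as negative, 10 nM Apelin-13 as positive control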
CCR6 antag = blocks CCL20-driven beta-arrestin recruitment at human CCR6; inhibition, % at 20 µM; AID 493098; CHO-K1 CCR6 PathHunter beta-arrestin, luminescence, CCL20-stimulated; P51684; 340,000 tested, 0.49% active;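 active = compounds whose inhibition of the agonist-driven luminescence signal at 20 µM reaches about 50%, limit read from the data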;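 also: cells stimulated with CCL20 at 14 nM final; plate controls were DMSO with CCL20 for no effect and DMSO without agonist for full effect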
Target sequence (P51684 whole entry, looked up): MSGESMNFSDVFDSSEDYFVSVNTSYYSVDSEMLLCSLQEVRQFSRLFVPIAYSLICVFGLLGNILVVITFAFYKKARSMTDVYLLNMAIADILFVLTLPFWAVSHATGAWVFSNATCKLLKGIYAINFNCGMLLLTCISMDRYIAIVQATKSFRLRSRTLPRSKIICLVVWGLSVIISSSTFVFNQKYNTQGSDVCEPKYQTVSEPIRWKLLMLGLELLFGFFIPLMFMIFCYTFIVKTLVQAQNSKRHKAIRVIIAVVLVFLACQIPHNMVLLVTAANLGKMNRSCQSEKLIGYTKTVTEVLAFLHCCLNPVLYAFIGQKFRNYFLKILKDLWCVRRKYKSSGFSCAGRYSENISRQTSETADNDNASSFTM
CXCR6 block = inhibitors of human CXCR6 receptor. O00574. CHO-K1 PathHunter CXCR6 beta-arrestin, luminescence. inhibition, % at 20 µM. 360,000 tested, 0.36% active; in the data active = inhibition above about 34%, passing the limit was not always enough;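 also: antagonist mode with CXCL16 agonist at 10 nM final; 0% = 10 nM CXCL16 with DMSO and 100% = unstimulated wells without agonist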
EBI2 block = EBI2 (human) antagonism; P32249; EBI2 beta-arrestin recruitment, luminescence, 7a,25-OHC stimulated; inhibition, % at 5 µM; 360,000 tested, 0.81% active; AID 651636; in the data active = inhibition above about 38%;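 also: enzyme fragment complementation signal reports receptor beta-arrestin coupling in cells; 0% = agonist plus DMSO wells and 100% = wells without agonist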
APJ antagonist = APJ receptor antagonism; P35414; CHO-K1 APJ beta-arrestin complementation, luminescence; inhibition, % at 20 µM; 330,000 tested, 0.32% active; AID 2521;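 active = inhibition above about 40% at 20 µM, limit read from the data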;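 also: cells challenged with 10 nM apelin-13 agonist together with compound; plate controls were apelin-13 plus DMSO wells for no effect and DMSO wells lacking apelin-13 for full effect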
EBI2 antag conf = confirmation of human EBI2 receptor antagonists; shares compounds with EBI2 block; EBI2 beta-arrestin luminescence, 7a,25-OHC antagonism; inhibition, % at 5 µM; 2,400 tested, 29% active;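 active = inhibition of at least 50%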
EBI2 agonist = EBI2 agonism counter-screen | shares compounds with EBI2 block | EBI2-expressing cells, agonist mode, luminescence, 60 min; 0% vehicle, 100% 7α,25-dihydroxycholesterol control | activation, % at 5 µM | 2,400 tested, under 10 active | AID 652000;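 active = activation of at least 50%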
bGal counter = beta-galactosidase inhibition counter-screen; shares compounds with EBI2 block; purified beta-galactosidase, luminescent Galacton Star, 15 min; inhibition, % at 5 µM; 2,400 tested, 1% active; AID 652176;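 active = replicate-average signal at least 3 plate SD below neutral wells, shown as high inhibition, flagging enzyme-inhibiting false positives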;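 also: 0% = DMSO wells with enzyme and 100% = wells lacking enzyme; higher means stronger loss of beta-gal luminescence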
Starred values were filed as active, the others as inactive. Only some compounds are listed: those with a hit (about 1.5% of all), similar ones and a draw of the others.

Screening CCn1c(SCC(=O)NCC2CCCO2)nc2c([nH]c3ccccc32)c1=O (stereo not given) returned APJ agonist -7, CCR6 antag 7, CXCR6 block 0, EBI2 block -16 and APJ antagonist -17.
Cc1cc(C)cc(C(=O)O/N=C(\N)c2ccc(Br)cc2)c1 was read as APJ agonist 6, CCR6 antag 2, CXCR6 block -8, EBI2 block 22 and APJ antagonist -38.
`CCCCC[C@@H](C)N1C[C@@H](COCc2ccccc2)Oc2cc(N3CC[C@@H](O)C3)ccc2S1(=O)=O` gave CXCR6 block 11, EBI2 block 45*, EBI2 antag conf 21, EBI2 agonist -2 and bGal counter -11.
For COc1ccc(C(OCC(O)CNCCc2ccc(S(N)(=O)=O)cc2)c2ccc(OC)cc2)cc1 (stereo not given) the results were APJ agonist -2, CCR6 antag 8, CXCR6 block 4, EBI2 block -4 and APJ antagonist -4.
`CCCCn1nnnc1C(c1ccccc1OC(F)(F)F)N1CCN(C/C=C/c2ccccc2)CC1` (stereo not given) gave CXCR6 block 19, EBI2 block 68*, EBI2 antag conf 58*, EBI2 agonist 0 and bGal counter 8.
`COc1cccc(C2=CC(=O)C[C@H](c3ccc(Cl)cc3)C2)c1` gave APJ agonist -2, CCR6 antag 29, CXCR6 block 6, EBI2 block 46*, APJ antagonist 1, EBI2 antag conf 32, EBI2 agonist 0 and bGal counter 11.
`CCOc1ccccc1N1CCN(C(=O)c2cc3c(C)cc(C)cc3[nH]2)CC1` gave APJ agonist -2, CCR6 antag -1, CXCR6 block -7, EBI2 block 52*, APJ antagonist -3, EBI2 antag conf 35, EBI2 agonist 0 and bGal counter 10.
`Cc1ccc2[nH]c3c(c2c1)CN(C(=O)CN1c2ccc(F)cc2CCC1C)CC3` (stereo not given) gave APJ agonist 3, CCR6 antag -2, CXCR6 block 3, EBI2 block 46*, APJ antagonist -8, EBI2 antag conf 9, EBI2 agonist 0 and bGal counter 3.
Screening COc1cccc(-c2ccc3c(c2)C2CC3CCN2C(C)=O)c1 (stereo not given) returned CCR6 antag -8, CXCR6 block -1 and EBI2 block -3.
For Cc1ccc(F)c(S(=O)(=O)NC(=O)C2(C)CCN2C(=O)C/C=C/c2ccccc2)c1 (stereo not given) the results were CXCR6 block -7 and EBI2 block 3.
`O=C(/C=C/c1ccc(Br)cc1)N1CCN(Cc2ccccc2)CC1` gave APJ agonist 4, CCR6 antag 6, CXCR6 block -4, EBI2 block 96*, APJ antagonist 10, EBI2 antag conf 85*, EBI2 agonist -1 and bGal counter -7.
Screening COc1ccc(CN(C)C(=O)Cc2c[nH]c3ccccc23)cc1 returned APJ agonist -1, CCR6 antag 11, CXCR6 block -4, EBI2 block 52*, APJ antagonist 2, EBI2 antag conf 31, EBI2 agonist 0 and bGal counter -9.
For CCc1ccc(Oc2coc3cc(OCC(=O)Nc4cc(C)ccc4C)ccc3c2=O)cc1 the results were APJ agonist 4, CCR6 antag 2, CXCR6 block -5, EBI2 block 52*, APJ antagonist 15, EBI2 antag conf 11, EBI2 agonist 0 and bGal counter -11.
Screening COc1ccc(C(=O)c2ccc(N3CCN(C(=O)c4ccc(F)cc4)CC3)c(F)c2)cc1Br returned APJ agonist 0, CCR6 antag 15, CXCR6 block 0, EBI2 block 65*, APJ antagonist 19, EBI2 antag conf 22, EBI2 agonist 1 and bGal counter 5.
Screening O=S(=O)([N-]c1nc2ccccc2nc1-n1cc[n+](Cc2ccccc2)c1)c1ccc(Cl)cc1 returned APJ agonist 6, CCR6 antag -1, CXCR6 block 2, EBI2 block 2 and APJ antagonist 2.
`O=C(/C=C/c1ccco1)N1CCN(C/C=C/c2ccccc2)CC1` gave APJ agonist 0, CCR6 antag 11, CXCR6 block 12, EBI2 block 63*, APJ antagonist -18, EBI2 antag conf 32, EBI2 agonist 1 and bGal counter 2.
Cc1cccc(NC(=O)c2cc3c(=O)n4ccccc4nc3n(CC(C)C)c2=N)c1 was read as APJ agonist 0, CCR6 antag 29, CXCR6 block 9, EBI2 block 8 and APJ antagonist -40.
For CC1=C(C(=O)OCC2CCCO2)C(c2cccc(C(F)(F)F)c2)C2=C(CC(c3ccco3)CC2=O)N1 (stereo not given) the results were APJ agonist -4, CCR6 antag 8, CXCR6 block 7, EBI2 block 53*, APJ antagonist -5, EBI2 antag conf 30, EBI2 agonist 0 and bGal counter 5.
`c1ccc(N2CCN(c3ccccc3)C2c2cccnc2)cc1` gave APJ agonist -5, CCR6 antag 15, CXCR6 block 5, EBI2 block 2 and APJ antagonist -7.
COc1ccc(CN(C(=O)/C=C/C(=O)c2ccc(OC)cc2O)C(C(=O)NC2CCCCC2)c2ccncc2)cc1 (stereo not given) was read as APJ agonist -5, CCR6 antag 2, CXCR6 block 5, EBI2 block 11 and APJ antagonist 9.
For O=c1[nH][nH]c2cc([N+](=O)[O-])ccc12 the results were CCR6 antag 17, CXCR6 block 6 and EBI2 block -9.
`Cc1c(C(=O)NCc2ccc(Cl)c(Cl)c2)sc(=O)n1Cc1ccc(C(=O)N(C)C)cc1` gave CXCR6 block 7 and EBI2 block -1.
`COc1ccc(C2=CC(=O)CC(c3ccc(OC)cc3)C2)cc1` (stereo not given) gave APJ agonist -4, CCR6 antag 24, CXCR6 block -1, EBI2 block 51*, APJ antagonist 11, EBI2 antag conf 29, EBI2 agonist -2 and bGal counter -13.
`COc1ccc([C@H]2CC(=O)C=C(c3ccc4ncccc4c3)C2)cc1` gave APJ agonist -1, CCR6 antag 17, CXCR6 block 7, EBI2 block 82*, APJ antagonist -6, EBI2 antag conf 58*, EBI2 agonist 0 and bGal counter 8.
